We go through four compounds from ChEMBL document CHEMBL1143553, “Muscarinic allosteric enhancers of ligand binding: pivotal pharmacophoric elements in hexamethonio-type agents” (J Med Chem, 2005).

What all share (type): tissue-based
Assay [1] concerns the target T1, Muscarinic acetylcholine receptor M2 (Sus scrofa) (UniProt P06199).
T1 sequence (whole entry): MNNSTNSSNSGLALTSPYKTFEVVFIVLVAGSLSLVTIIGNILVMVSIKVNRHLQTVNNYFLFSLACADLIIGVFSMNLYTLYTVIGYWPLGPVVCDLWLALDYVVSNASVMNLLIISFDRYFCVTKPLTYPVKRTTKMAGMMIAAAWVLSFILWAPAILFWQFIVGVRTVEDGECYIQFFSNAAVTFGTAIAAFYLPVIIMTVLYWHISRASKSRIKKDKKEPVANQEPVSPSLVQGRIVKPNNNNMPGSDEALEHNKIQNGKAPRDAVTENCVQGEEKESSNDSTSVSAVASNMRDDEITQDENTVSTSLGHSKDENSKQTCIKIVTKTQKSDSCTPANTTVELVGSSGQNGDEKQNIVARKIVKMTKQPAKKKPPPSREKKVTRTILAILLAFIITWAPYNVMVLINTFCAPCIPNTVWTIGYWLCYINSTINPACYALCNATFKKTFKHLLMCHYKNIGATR
Briefly: Inhibition of [3H]NMS dissociation from muscarinic acetylcholine receptor M2 of pig heart ventricle homogenates; n=5. The method, boiled down: (§1)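 Two-point kinetic dissociation assay in porcine heart homogenates (M2) at 37 °C, 3 mM MgHPO4/50 mM Tris-HCl, pH 7.3. Membranes were preincubated 30 min with 0.2 nM [3H]NMS. Dissociation was started by 1 µM atropine alone or plus test compound, and specific binding measured at t = 0 and 10. Apparent k-1 relative to control was plotted against log concentration and fitted by four-parameter logistic (slope unity) for EC50,diss.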

For assay [2], the target named is T1, Muscarinic acetylcholine receptor M2 (Sus scrofa). Put plainly: Cooperativity for muscarinic acetylcholine receptor M2 of pig heart ventricle homogenates; n=5. The method, boiled down: (§2)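 Pig heart ventricle homogenate (M2) equilibrium binding at 37 °C in 3 mM MgHPO4/50 mM Tris-HCl, pH 7.3. Increasing concentrations of test compound were incubated with membranes and 0.2 nM [3H]NMS. Incubation time for equilibrium in presence of allosteric agent was computed from dissociation kinetics. Nonspecific binding was defined with 1 µM atropine. Bound and free were separated by vacuum filtration, with scintillation counting.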

The target is the same in assay [3]. Put plainly: Affinity for muscarinic acetylcholine receptor M2 of pig heart ventricle homogenates; n=5. An outline of the steps: as §2
Assay [4] shares this target. Briefly: Inhibition of [3H]NMS dissociation from muscarinic acetylcholine receptor M2 of pig heart ventricle homogenates; n=3. The method, boiled down:
as §1

Assay [5] shares this target. Put plainly: Cooperativity against muscarinic acetylcholine receptor M2 of pig heart ventricle homogenates; n=. The method, boiled down:
as §2

Assay [6] has the same target. Put plainly: Affinity for muscarinic acetylcholine receptor M2 of pig heart ventricle homogenates; n=3. The method, boiled down: as §2
For assay [7] the target is unchanged. Put plainly: Inhibition of [3H]NMS dissociation from muscarinic acetylcholine receptor M2 of pig heart ventricle homogenates; n=6. The method, boiled down:
as §1

Assay [8] shares this target. Put plainly: Cooperativity for muscarinic acetylcholine receptor M2 of pig heart ventricle homogenates; n=4. An outline of the steps: as §2
Assay [9] shares this target. Briefly: Affinity for muscarinic acetylcholine receptor M2 of pig heart ventricle homogenates; n=4. The method, boiled down:
as §2

The target is the same in assay [10]. Put plainly: Inhibition of [3H]NMS dissociation from muscarinic acetylcholine receptor M2 of pig heart ventricle homogenates; n=11. The method, boiled down: as §1
For assay [11] the target is unchanged. Put plainly: Cooperativity for muscarinic acetylcholine receptor M2 of pig heart ventricle homogenates; n=8. The method, boiled down:
as §2

Assay [12] has the same target. Put plainly: Affinity for muscarinic acetylcholine receptor M2 of pig heart ventricle homogenates; n=8. An outline of the steps: as §2

In [1], `CC(C)(CN1C(=O)c2ccccc2C1=O)C[N+](C)(C)CCCCCC[N+](C)(C)CC(C)(C)CN1C(=O)c2cccc3cccc(c23)C1=O` registered a pEC50 diss of 7.73. The same compound yielded a p alpha in assay [2] of 0.56. The compound further yielded a pKA in assay [3] of 7.41.

Compound `CC(C)(CN1C(=O)c2ccccc2C1=O)C[N+](C)(C)CCCCCC[N+](C)(C)CCCN1C(=O)c2cccc3cccc(c23)C1=O` yielded a pEC50 diss in assay [4] of 7.28. Also, in assay [5], the p alpha was -0.01. Moreover, the pKA in [6] was 7.28.

Turning to `C[N+](C)(CCCCCC[N+](C)(C)CCCN1C(=O)c2cccc3cccc(c23)C1=O)CCCN1C(=O)c2ccccc2C1=O`, in assay [7], the pEC50 diss came to 6.94. In [8], this compound registered a p alpha of -0.2. The pKA in assay [9] was 7.24.

For the compound `CC(C)(CN1C(=O)c2cccc3cccc(c23)C1=O)C[N+](C)(C)CCCCCC[N+](C)(C)CCCN1C(=O)c2ccccc2C1=O`, in assay [10], the pEC50 diss is 8.36. The p alpha in assay [11] turned out to be 0.37. In [12], the pKA worked out at 8.29.
